Screening results deposited in PubChem BioAssay by several laboratories.
PKA-R2B act – activators of human PKA-R2B complex; P22694+P31323; PKA-R2B holoenzyme dissociation, Cy5-IP20 fluorescence polarization; R2B truncated from residue 108, S112A mutant; 0% DMSO only, 100% 113 µM cGMP; activation, % at 11.4 µM; hit rate 0.079% among 340,000;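 active = activation above a cutoff set at the mean over all compounds plus 3 SD, cut at about 18% in these data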;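 note: higher means more holoenzyme dissociation and a rise in polarization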
PKA-R1A act – activates the PKA-R1A holoenzyme complex; P00514+P68181; PKA-R1A dissociation, Cy5-IP20 fluorescence polarization; scaled: DMSO 0%, 113 µM cGMP 100%; activation, % at 11.4 µM; hit rate 0.083% among 340,000; AID 504707;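 active = percent activation above the mean of all tested compounds plus 3 SD, cut at about 19% in these data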;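 note: higher means more PKAc released from R1A so a rise in polarization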
UCH37 DUB inh – blocks the human deubiquitinase UCH37; inhibition, % (concentration not given with the values); AID 588478; hit rate 0.33% among 330,000; purified proteasome/UCH37, Ub-AMC cleavage fluorescence; Q9Y5K5;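 active = mean inhibition over replicate wells above about 20%, limit read from the data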;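 note: 0% = compound-free wells with enzyme and 100% = wells lacking proteasome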
Target sequence (Q9Y5K5 whole entry, looked up): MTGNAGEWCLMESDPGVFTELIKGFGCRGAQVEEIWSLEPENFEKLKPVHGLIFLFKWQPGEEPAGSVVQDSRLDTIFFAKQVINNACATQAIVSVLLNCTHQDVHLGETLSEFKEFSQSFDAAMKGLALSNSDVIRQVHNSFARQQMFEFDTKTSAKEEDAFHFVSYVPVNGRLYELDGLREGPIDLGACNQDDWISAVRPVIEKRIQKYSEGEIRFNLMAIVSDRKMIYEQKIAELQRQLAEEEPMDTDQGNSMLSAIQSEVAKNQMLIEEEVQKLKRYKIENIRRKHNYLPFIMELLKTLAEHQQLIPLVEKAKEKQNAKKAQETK
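system = Proteasome-associated human UCH37 deubiquitinase | amount = 0.15 nM proteasome as dispensed | medium = pH 7.4 Tris-HCl (50 mM) with ovalbumin, ATP-MgCl2, DTT | incubation = 30 min preincubation with enzyme, 25 min cleavage at room temperature | detection = AMC fluorescence 355/460 nm | read-out basis = percent inhibition | controls = no-proteasome and no-compound wells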
Rin1-Abl PPI inh – human Rin1-Abl interaction inhibition. AID 588664. hit rate 0.4% among 360,000. inhibition, % at 7.35 µM. TR-FRET Rin1/Abl binding, biochemical; in the data active = inhibition above about 5%, passing the limit was not always enough
R2B FP artifact – counter-screen for PKA-R2B activators: fluorescence polarization artifacts; shares compounds with PKA-R2B act; FP artifact counterscreen; activation, % at 11.4 µM; hit rate 6% among 270; in the data active = activation above about 20%;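 note: Cy5 labelled IP20 peptide probe with compound but no PKA protein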
PKA-R2B act conf – confirmation of human PKA-R2B complex activators; shares compounds with PKA-R2B act; fluorescence polarization, activation; activation, % at 11.4 µM; hit rate 9% among 270; AID 504797; in the data active = activation above about 19%
Active calls of the source: *; i = inactive; / = no result given; + = active, no number. Compounds with a hit are over-represented: about 0.79% of the library has one in this group of screens.

SMILES | PKA-R2B act | PKA-R1A act | UCH37 DUB inh | Rin1-Abl PPI inh | R2B FP artifact | PKA-R2B act conf
COc1ccc(CCNC(=O)Cn2c(=O)oc3cc(Cl)ccc32)cc1OC | 18.5* | 7.3 | 2.9 | 2.9 | -0.2 | -2.3
CC(=O)Nc1ccc(NC(=O)CNC(=O)COc2ccccc2)cc1 | -3.5 | 7.0 | 0.1 | -2.0 | / | /
Cc1nnsc1S(=O)(=O)c1ccccc1 | 2.0 | -7.0 | 0.0 | 3.9 | / | /
Cc1ccc(S(=O)(=O)NC(C)(C)C)cc1C(=O)OCC(=O)N1CCCC1=O | 20.2* | -1.1 | 3.4 | 4.0 | 5.2 | 5.8
O=C(O)C1(C(=O)O)CCC1 | + | i | 0.5 | 0.1 | i | i
Cc1ccc(C(=O)NCC(=O)N2CCN(c3ccccc3)CC2)cc1 | 21.3* | 15.9 | 4.4 | 0.7 | -2.8 | -2.9
CCCc1cc(=O)n2[nH]c(NCc3c(Cl)cccc3Cl)nc2n1 | 24.1* | 14.7 | 1.4 | 0.3 | 22.2* | 17.9
COc1ccc(-c2[nH][nH]c(=O)c2NC(=O)c2ccccc2Br)cc1 | / | / | / | 3.4 | / | /
CC1=CC(=O)C(C(C)C)=C/C1=N/OC(=O)c1cccc([N+](=O)[O-])c1 | -5.1 | 0.6 | / | 2.9 | / | /
CC1=[N+](C)c2ccc3ccccc3c2C1(C)C | 18.7* | 13.8 | -6.0 | 1.9 | 7.0 | 12.1
O=C1C2=C(SCCS2)C(=O)N1c1ccccc1 | 24.0* | -9.4 | 2.7 | -3.1 | -2.6 | -1.8
Cc1ccc(N=Cc2c(O)[nH]c3ccccc23)c([N+](=O)[O-])c1 | 19.4* | 3.0 | 10.2 | 1.1 | 2.9 | 0.7
O=C(Nc1nnc(SCc2cccc(F)c2)s1)c1ccco1 | -11.6 | -3.6 | 3.9 | 2.3 | / | /
O=C(c1ccc(OCC2CCCO2)cc1)N1CCN(c2ccccc2)CC1 (stereo not given) | 19.3* | 3.7 | 0.7 | -1.6 | 2.5 | 4.7
O=C(O)c1sccc1SCc1ccc(Cl)cc1Cl | 22.9* | 9.5 | 2.4 | -0.4 | 2.5 | 15.2
CC(=O)N(/N=C1\Sc2ccccc2C1=O)c1ccc(C)cc1C | -9.9 | 8.3 | / | -4.8 | / | /
Cc1cnc(NC(=O)CC2OC(=O)c3ccccc32)s1 (stereo not given) | 19.4* | -4.1 | 0.3 | 0.3 | 3.0 | 1.2
COCCNC(=O)CN(Cc1ccccc1)C(=O)CCC(=O)Nc1nccs1 | 19.1* | 0.0 | 3.5 | -0.8 | 2.4 | -4.3
Cn1nnc2c(C(N)=O)ncn2c1=O | / | / | 2.4 | 2.4 | / | /
CCOc1ccccc1NC(=O)C(OC(=O)c1ccc(CC)cc1)c1ccccc1 (stereo not given) | 19.2* | 1.2 | 6.6 | -3.6 | 0.6 | 1.0
O=C(c1ccc(Cl)cc1)[C@@H]1[C@@H]2C(=O)N(c3ccccc3)C(=O)[C@@H]2C2c3ccccc3C=NN21 (stereo not given in full) | 25.8* | -1.3 | 3.7 | -0.2 | 4.2 | 0.0
CC1(C(=O)NS(=O)(=O)c2ccc(Cl)s2)CCN1C(=O)Cc1ccc(-c2ccccc2)cc1 (stereo not given) | / | / | / | -0.3 | / | /
CCOc1ccc(Br)cc1C(=O)NN=Cc1cccc(C)n1 | / | / | 1.4 | / | / | /
COc1cc(C(=O)Nc2cc(C)cc(C)c2)c(-n2cnnn2)cc1OC | 6.7 | -7.9 | -1.4 | 0.9 | / | /
COc1ccc(CCNC(=O)CSc2nc3c(c(=O)n(C)c(=O)n3C)n2C)cc1OC | 0.1 | 3.4 | 1.7 | 0.9 | / | /
CCOC(=O)CC(NS(=O)(=O)c1ccc(OC)c(OC)c1)c1cccc([N+](=O)[O-])c1 (stereo not given) | 0.7 | -6.0 | 6.8 | 0.0 | / | /
NC(=O)CC(NC(=O)c1ccc(Br)cc1)c1ccc(N2CCC(Cc3ccccc3)CC2)c([N+](=O)[O-])c1 (stereo not given) | 18.5* | -0.6 | 4.5 | 1.6 | 9.8 | 10.8
CCN1C/C(=C/c2cccc([N+](=O)[O-])c2)C(=O)/C(=C/c2cccc([N+](=O)[O-])c2)C1 | 18.7* | -3.9 | 2.2 | 4.4 | 1.8 | 2.3
